MEKK3 PB1 HTS: MEKK3-MEK5 PB1 interaction, increase or decrease | 1.4% of 290,000 active | bead-based flow cytometry, Alexa488-MEK5 binding to MEKK3; actives lie on both sides; 0 = blocked by unlabeled MEK5, 100 = vehicle | Q99759 | binding response (% of control), % at 10 µM;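 active = binding response more than 3 SD above or below the average of its plate-row segment, actives on both sides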;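 also: Alexa488 bead fluorescence after subtracting the streptavidin-only scavenger bead signal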
Target sequence (Q99759 whole entry, looked up): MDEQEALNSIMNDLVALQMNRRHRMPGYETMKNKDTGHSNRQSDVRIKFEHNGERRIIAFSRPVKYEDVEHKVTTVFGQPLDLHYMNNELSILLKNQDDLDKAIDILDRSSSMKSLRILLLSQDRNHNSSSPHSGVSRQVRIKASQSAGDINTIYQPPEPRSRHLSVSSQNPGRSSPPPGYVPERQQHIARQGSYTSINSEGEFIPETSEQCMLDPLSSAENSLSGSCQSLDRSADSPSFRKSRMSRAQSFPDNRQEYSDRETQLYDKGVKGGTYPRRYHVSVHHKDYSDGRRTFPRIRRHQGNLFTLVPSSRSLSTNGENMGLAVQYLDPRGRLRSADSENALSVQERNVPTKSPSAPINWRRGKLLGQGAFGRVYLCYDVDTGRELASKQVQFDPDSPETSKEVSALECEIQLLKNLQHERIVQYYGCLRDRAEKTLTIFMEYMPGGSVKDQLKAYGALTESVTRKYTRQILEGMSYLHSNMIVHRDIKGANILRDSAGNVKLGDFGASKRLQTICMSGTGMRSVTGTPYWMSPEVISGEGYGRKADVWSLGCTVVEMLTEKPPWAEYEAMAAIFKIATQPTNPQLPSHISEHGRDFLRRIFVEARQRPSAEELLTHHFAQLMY
Arrestin-AP2 inh: human beta-arrestin and AP2 interaction inhibition. 0.31% of 340,000 active. inhibition, % at 10 µM. FITC-arrestin peptide / GST-AP2 beads, flow cytometry; AP2 beta2 appendage carries R879A mutation. AID 504490;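 active = inhibition above a set limit, near 3 SD of compounds lacking own fluorescence, cut at about 54% in these data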
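System: GST-AP2 R879A glutathione beads. Medium: PBS with 0.05% Tween 20 and 0.1% BSA. Also added: FITC-arrestin peptide, 50 nM. Incubation: 12 min plus 1 h, RT. Measured by: high-throughput flow cytometry of beads, ex 488, em 535 nm. Evaluation: percent drop in bead-associated FITC signal.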
MEKK2mut PB1 HTS: signal of MEK5 binding to mutant human MEKK2 PB1 domain; percent response, % at 10 µM; bead flow cytometry, Alexa488-MEK5 binding to MEKK2 mutant; 0.35% of 290,000 active; in the data active = percent response above about 24%, passing the limit was not always enough
MEKK2wt PB1 HTS: raises or lowers MEK5 binding to wildtype human MEKK2 PB1 domain; Q9Y2U5; bead flow cytometry, Alexa488-MEK5 binding to MEKK2 WT; actives lie on both sides; binding response (% of control), % at 10 µM; 1.1% of 290,000 active; in the data active = binding response below about 67% or above about 130%
MEKK2wt confirm: raises or lowers MEK5 binding to wildtype human MEKK2, retest; shares compounds with MEKK3 PB1 HTS; bead flow cytometry, Alexa488-MEK5 binding to MEKK2 WT; actives lie on both sides; binding response (% of control), % at 10 µM; 2.4% of 5,900 active; in the data active = binding response below about 16% or above about 210%; inactive = in between
MEKK2mut confirm: signal of MEK5 binding to mutant human MEKK2, retest; shares compounds with MEKK3 PB1 HTS; AID 1893; percent response, % at 10 µM; 2% of 5,900 active; bead flow cytometry, Alexa488-MEK5 binding to MEKK2 mutant; in the data active = percent response mostly above about 71%, no sharp cut-off; inactive = mostly below about 38%;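 also: higher means compound restores mutant binding toward wildtype level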
MEKK3-MEK5 inh: confirmation of inhibitors of MEK5 binding to human MEKK3; 1.8% of 5,900 active; bead flow cytometry, Alexa488-MEK5 binding to MEKK3; stronger effect = lower value; binding response (% of control), % at 10 µM; shares compounds with MEKK3 PB1 HTS;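 active = binding response below 72% of control, or above a set upper limit, though filed actives all read lower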
Each line names hits and unclear results; the compound was inactive in the other large screens (follow-up assays come after a bar, where shown); [ ] = dose if it differs, or a comment. Shown are actives, neighbours in structure and some others; about 2.3% of the full set was active somewhere.

O=C(/C=C/Nc1ccc(Cc2ccc(N/C=C/C(=O)C(F)(F)F)cc2)cc1)C(F)(F)F	MEKK3 PB1 HTS 134 | MEKK2wt confirm inactive | MEKK2mut confirm inactive | MEKK3-MEK5 inh inactive
Cc1ccc2nc(CSc3nnc(-c4ccco4)o3)cc(=O)n2c1	MEKK3 PB1 HTS 71.0[inhibitor] | MEKK2wt confirm inactive | MEKK2mut confirm inactive | MEKK3-MEK5 inh inactive
COc1ccccc1CNC(=O)C(=O)NCC1CCCN1S(=O)(=O)c1cccs1 (configuration not stated)	none (no result: MEKK3 PB1 HTS, MEKK2mut PB1 HTS, MEKK2wt PB1 HTS)
O=C(Nc1ccc(Cl)cn1)c1ccc(COc2ccccc2Br)o1	MEKK3 PB1 HTS 49[inhibitor] | MEKK2wt confirm inactive | MEKK2mut confirm inactive | MEKK3-MEK5 inh inactive
COc1cc(NS(=O)(=O)c2cc(C(=O)NCCc3ccccn3)ccc2OC)cc(OC)c1	none (no result: MEKK3 PB1 HTS, MEKK2mut PB1 HTS, MEKK2wt PB1 HTS)
COc1ccc(-n2cc(CNC3CCN(C)CC3)c(-c3cccc(F)c3)n2)cc1	MEKK2wt PB1 HTS 169 | MEKK2wt confirm inactive | MEKK2mut confirm inactive | MEKK3-MEK5 inh inactive
CCOCCCNCC(O)c1ccccc1 (configuration not stated)	MEKK3 PB1 HTS 162.0 | MEKK2wt confirm inactive | MEKK2mut confirm inactive | MEKK3-MEK5 inh inactive
Clc1ccc(-c2nnc(CCc3ccccc3)o2)c(Cl)c1	MEKK3 PB1 HTS 55[inhibitor] | MEKK2wt confirm inactive | MEKK2mut confirm inactive | MEKK3-MEK5 inh inactive
S=C(Nc1cccc(Cl)c1)N(CCCN1CCCC1)Cc1cccn1Cc1ccc(Cl)cc1	MEKK2wt PB1 HTS 262 | MEKK2wt confirm 221 | MEKK2mut confirm inactive | MEKK3-MEK5 inh inactive
Cc1ccc(/C=C/C(=O)NC2=NCCS2)cc1	MEKK2wt PB1 HTS 144.0 | MEKK2wt confirm inactive | MEKK2mut confirm inactive | MEKK3-MEK5 inh inactive
Cc1ccccc1NC(=O)/C(=C/c1ccco1)c1ccccc1	none
Cc1ccc(S(=O)(=O)n2c3ccc(Cl)cc3c3nc(C)sc32)cc1	MEKK3 PB1 HTS 150 | MEKK2wt confirm inactive | MEKK2mut confirm inactive | MEKK3-MEK5 inh inactive
CC(C)CC1NC(=O)N(CC(=O)Nc2ccccc2-c2ccccc2)C1=O (configuration not stated)	none
CCC(C)OC(=O)C1=C(C)O[C@]23OC(N)=C(C#N)[C@]12C(=O)c1ccccc13 (some centres not stated)	none
CCOC(=O)c1nc2c(ccc3ccccc32)cc1C	none (no result: MEKK3 PB1 HTS, MEKK2mut PB1 HTS, MEKK2wt PB1 HTS)
Cc1ccccc1N1C(=O)c2cccc3cccc(c23)C1=O	MEKK2mut PB1 HTS 26.0 | MEKK2wt confirm inactive | MEKK2mut confirm inactive | MEKK3-MEK5 inh inactive
O=C(Cn1cc(C(F)(F)F)cc(Cl)c1=O)Nc1cc(Cl)cc(Cl)c1	none
COCCn1nnnc1C(c1ccc(OC)cc1)N1CCN(C(=O)c2ccco2)CC1 (configuration not stated)	none
COc1ccccc1CCNC(C)CCc1ccc(O)cc1 (configuration not stated)	none
CCOC(=O)C1CCCN(C(=O)c2cccc(NC(=O)C(CC)CC)c2)C1 (configuration not stated)	none
COc1ccc(S(=O)(=O)N2CCCCCC2)cc1NC(=O)c1ccccc1	none
O=[N+]([O-])c1ccc(O)c(/C=N/NC(=S)Nc2ccc(Cl)cc2Cl)c1	none
FC(F)(F)c1cc(-c2ccco2)nc(NCc2ccco2)n1	none
O=C(NC(NC(=O)c1c(F)cccc1F)c1ccc([N+](=O)[O-])cc1)c1c(F)cccc1F	none
COc1cc2oc(-c3ccc(O)cc3)cc(=O)c2c(OC)c1O	MEKK3 PB1 HTS 37[inhibitor], MEKK2wt PB1 HTS 35[inhibitor] | MEKK2wt confirm inactive | MEKK2mut confirm inactive | MEKK3-MEK5 inh inactive
CCN(CC)S(=O)(=O)c1ccc(NC(=S)NC(=O)CC(C)C)cc1	none

Screens from PubChem.
